Source: publication PMC8148061 (Acta Pharmaceutica Sinica. B, 2020)
Read-outs that look alike come from different tables or passages of the source.

How the values were obtained:
Bcr-Abl^T315I = Bcr-Abl^T315I (Homo sapiens, UniProt P00519+P11274, T315I); test: Western blot degradation study in Ba/F3 cells expressed Bcr-Abl^T315I; assay type: cell-based; conditions: 24 h treatment, Western blot
Ba/F3 Bcr-Abl^T315I = test: Antiproliferation cell assay; assay type: cell-based; conditions: read-out: Cellular inhibition IC50 Ba/F3 Bcr-Abl^T315I
Ba/F3 Bcr-Abl^WT = test: Antiproliferation cell assay; assay type: cell-based; conditions: read-out: Cellular inhibition IC50 Ba/F3 Bcr-Abl^WT
K562 = test: Antiproliferation cell assay; assay type: cell-based, human; conditions: read-out: Cellular inhibition IC50 K562
Procedure, shortened: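 K562 (ATCC) cells were grown in RPMI-1640 with 10% FBS, penicillin, streptomycin and 2 mmol/L glutamine at 37 °C in humidified CO2. Log-phase cells were seeded at ~3000/well, rested overnight, then exposed to test compound or vehicle for 72 h (10 mmol/L DMSO stocks). CCK-8 was read as OD450−OD650, with viability normalised to no-cell blank and vehicle wells. IC50 came from concentration–response curve fitting, mean ± SD.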

| Compound | DR against Ba/F3 Bcr-Abl^T315I (%) 100 nmol/L (Bcr-Abl^T315I) [%] | DR against Ba/F3 Bcr-Abl^T315I (%) 300 nmol/L (Bcr-Abl^T315I) [%] | IC50 (Ba/F3 Bcr-Abl^T315I; 72 h, CCK-8, mean ± SD) [nM] | IC50 (Ba/F3 Bcr-Abl^WT; 72 h, CCK-8, mean ± SD) [nM] | IC50 (K562; 72 h, CCK-8, mean ± SD) [nM] | IC50 (Ba/F3 Bcr-Abl^T315I; Mus musculus, BaF3, 72 h) [nM] | IC50 (Ba/F3 Bcr-Abl^WT; Mus musculus, BaF3, 72 h) [nM] | IC50 (K562; Homo sapiens, K562, 72 h) [nM] |
| --- | --- | --- | --- | --- | --- | --- | --- | --- |
| 3-((1H-Pyrazolo[3,4-b]pyridin-5-yl)ethynyl)-N-(4-((4-(13-((2-(2,6-dioxopiperidin-3-yl)-1,3-dioxoisoindolin-4-yl)amino)-13-oxotridecyl)piperazin-1-yl)methyl)-3-(trifluoromethyl)phenyl)-4-methylbenzamide [7s] | −7.20 | 45.61 | 114 ± 29.9 | 61 ± 1.7 | 57.8 ± 19.5 |  |  |  |
| Cc1ccc(C(=O)Nc2ccc(CN3CCN(CCOCCOCCC(=O)Nc4cccc5c4CN(C4CCC(=O)NC4=O)C5=O)CC3)c(C(F)(F)F)c2)cc1C#Cc1cnc2[nH]ncc2c1 (stereo not shown) [7b, 3-((1H-Pyrazolo[3,4-b]pyridin-5-yl)ethynyl)-N-(4-((4-(2-(2-(3-((2-(2,6-dioxopiperidin-3-yl)-1-oxoisoindolin-4-yl)amino)-3-oxopropoxy)ethoxy)ethyl)piperazin-1-yl)methyl)-3-(trifluoromethyl)phenyl)-4-methylbenzamide] | −9.18 | −4.21 |  |  |  | 287 ± 23 | 65.3 ± 30.2 | 4 ± 0.6 |
| Cc1ccc(C(=O)Nc2ccc(CN3CCN(CCOCCOCCOc4cccc5c4C(=O)N(C4CCC(=O)NC4=O)C5=O)CC3)c(C(F)(F)F)c2)cc1C#Cc1cnc2[nH]ncc2c1 (stereo not shown) [7c, 3-((1H-Pyrazolo[3,4-b]pyridin-5-yl)ethynyl)-N-(4-((4-(2-(2-(2-((2-(2,6-dioxopiperidin-3-yl)-1,3-dioxoisoindolin-4-yl)oxy)ethoxy)ethoxy)ethyl)piperazin-1-yl)methyl)-3-(trifluoromethyl)phenyl)-4-methylbenzamide] | −15.62 | 9.98 |  |  |  | 212 ± 101 | 22.4 ± 10.2 | 3.2 ± 0.1 |
| Cc1ccc(C(=O)Nc2ccc(CN3CCN(CCOCCOCCC(=O)N[C@H](C(=O)C4C[C@H](O)C[C@H]4C(=O)NCc4ccc(-c5scnc5C)cc4)C(C)(C)C)CC3)c(C(F)(F)F)c2)cc1C#Cc1cnc2[nH]ncc2c1 (stereo partly drawn) [7d, 3-((1H-Pyrazolo[3,4-b]pyridin-5-yl)ethynyl)-N-(4-((4-(2-(2-(3-(((2S)-1-((2R,4S)-4-hydroxy-2-((4-(4-methylthiazol-5-yl)benzyl)carbamoyl)cyclopentyl)-3,3-dimethyl-1-oxobutan-2-yl)amino)-3-oxopropoxy)ethoxy)ethyl)piperazin-1-yl)methyl)-3-(trifluoromethyl)phenyl)-4-methylbenzamide] | −18.26 | −10.51 |  |  |  | 981 ± 24.9 | 337 ± 6.1 | 31 ± 0.1 |
| Cc1ccc(C(=O)Nc2ccc(CN3CCN(CCOCCOCCNC(=O)[C@H](CC(C)C)NC(=O)[C@@H](O)[C@H](N)Cc4ccccc4)CC3)c(C(F)(F)F)c2)cc1C#Cc1cnc2[nH]ncc2c1 [7e, 3-((1H-Pyrazolo[3,4-b]pyridin-5-yl)ethynyl)-N-(4-((4-((11S,14S,15R)-15-amino-14-hydroxy-11-isobutyl-10,13-dioxo-16-phenyl-3,6-dioxa-9,12-diazahexadecyl)piperazin-1-yl)methyl)-3-(trifluoromethyl)phenyl)-4-methylbenzamide] | −14.92 | 11.17 |  |  |  | 2310 ± 424 | 240 ± 75.4 | 58.6 ± 11.4 |
| Cc1ccc(C(=O)Nc2ccc(CN3CCN(CCOCCOCCC(=O)NC45CC6CC(CC(C6)C4)C5)CC3)c(C(F)(F)F)c2)cc1C#Cc1cnc2[nH]ncc2c1 [7f, 3-((1H-Pyrazolo[3,4-b]pyridin-5-yl)ethynyl)-N-(4-((4-(2-(2-(3-(adamantan-1-ylamino)-3-oxopropoxy)ethoxy)ethyl)piperazin-1-yl)methyl)-3-(trifluoromethyl)phenyl)-4-methylbenzamide] | −5.26 | 11.72 |  |  |  | > 10000 | > 10000 | > 10000 |
| Cc1ccc(C(=O)Nc2ccc(CN3CCN(CCOCCOCCOCCOCCOCCOCCC(=O)Nc4cccc5c4C(=O)N(C4CCC(=O)NC4=O)C5=O)CC3)c(C(F)(F)F)c2)cc1C#Cc1cnc2[nH]ncc2c1 (stereo not shown) [7k, 1-(4-(4-(3-((1H-Pyrazolo[3,4-b]pyridin-5-yl)ethynyl)-4-methylbenzamido)-2-(trifluoromethyl)benzyl)piperazin-1-yl)-N-(2-(2,6-dioxopiperidin-3-yl)-1,3-dioxoisoindolin-4-yl)-3,6,9,12,15,18-hexaoxahenicosan-21-amide] | 19.38 | 25.53 |  |  |  | 306 ± 69.3 | 107 ± 24.9 | 10.5 ± 0.5 |

Second part, the compound after the results:

| DR against Ba/F3 Bcr-Abl^T315I (%) 100 nmol/L (Bcr-Abl^T315I) [%] | DR against Ba/F3 Bcr-Abl^T315I (%) 300 nmol/L (Bcr-Abl^T315I) [%] | IC50 (Ba/F3 Bcr-Abl^T315I; 72 h, CCK-8, mean ± SD) [nM] | IC50 (Ba/F3 Bcr-Abl^WT; 72 h, CCK-8, mean ± SD) [nM] | IC50 (K562; 72 h, CCK-8, mean ± SD) [nM] | IC50 (Ba/F3 Bcr-Abl^T315I; Mus musculus, BaF3, 72 h) [nM] | IC50 (Ba/F3 Bcr-Abl^WT; Mus musculus, BaF3, 72 h) [nM] | IC50 (K562; Homo sapiens, K562, 72 h) [nM] | Compound |
| --- | --- | --- | --- | --- | --- | --- | --- | --- |
| −11.43 | 28.39 |  |  |  | 67.5 ± 3.2 | 20.7 ± 2.4 | 3.5 ± 0.5 | Cc1ccc(C(=O)Nc2ccc(CN3CCN(CCOCCC(=O)Nc4cccc5c4C(=O)N(C4CCC(=O)NC4=O)C5=O)CC3)c(C(F)(F)F)c2)cc1C#Cc1cnc2[nH]ncc2c1 (stereo not shown) [7g, 3-((1H-Pyrazolo[3,4-b]pyridin-5-yl)ethynyl)-N-(4-((4-(2-(3-((2-(2,6-dioxopiperidin-3-yl)-1,3-dioxoisoindolin-4-yl)amino)-3-oxopropoxy)ethyl)piperazin-1-yl)methyl)-3-(trifluoromethyl)phenyl)-4-methylbenzamide] |
| −22.44 | −19.45 |  |  |  | 95.4 ± 37.4 | 19.9 ± 4.2 | 11.4 ± 7.3 | Cc1ccc(C(=O)Nc2ccc(CN3CCN(CCOCCOCCOCCOCCC(=O)Nc4cccc5c4C(=O)N(C4CCC(=O)NC4=O)C5=O)CC3)c(C(F)(F)F)c2)cc1C#Cc1cnc2[nH]ncc2c1 (stereo not shown) [7i, 1-(4-(4-(3-((1H-Pyrazolo[3,4-b]pyridin-5-yl)ethynyl)-4-methylbenzamido)-2-(trifluoromethyl)benzyl)piperazin-1-yl)-N-(2-(2,6-dioxopiperidin-3-yl)-1,3-dioxoisoindolin-4-yl)-3,6,9,12-tetraoxapentadecan-15-amide] |
| −23.27 | 21.17 |  |  |  | 60.1 ± 0.3 | 14.3 ± 0.3 | 2.8 ± 0.4 | Cc1ccc(C(=O)Nc2ccc(CN3CCN(CCOCCOCCOCCOCCOCCC(=O)Nc4cccc5c4C(=O)N(C4CCC(=O)NC4=O)C5=O)CC3)c(C(F)(F)F)c2)cc1C#Cc1cnc2[nH]ncc2c1 (stereo not shown) [7j, 1-(4-(4-(3-((1H-Pyrazolo[3,4-b]pyridin-5-yl)ethynyl)-4-methylbenzamido)-2-(trifluoromethyl)benzyl)piperazin-1-yl)-N-(2-(2,6-dioxopiperidin-3-yl)-1,3-dioxoisoindolin-4-yl)-3,6,9,12,15-pentaoxaoctadecan-18-amide] |
| −30.35 | 37.19 |  |  |  | 65.8 ± 28.8 | 5.4 ± 0.8 | 2.1 ± 0.9 | Cc1ccc(C(=O)Nc2ccc(CN3CCN(CCC(=O)Nc4cccc5c4C(=O)N(C4CCC(=O)NC4=O)C5=O)CC3)c(C(F)(F)F)c2)cc1C#Cc1cnc2[nH]ncc2c1 (stereo not shown) [7l, 3-((1H-Pyrazolo[3,4-b]pyridin-5-yl)ethynyl)-N-(4-((4-(3-((2-(2,6-dioxopiperidin-3-yl)-1,3-dioxoisoindolin-4-yl)amino)-3-oxopropyl)piperazin-1-yl)methyl)-3-(trifluoromethyl)phenyl)-4-methylbenzamide] |
